Source: PubChem (several laboratories)
CSC inhib – cancer stem cell viability inhibitors, primary screen, luminescence; cancer stem cell-like cells viability; inhibition, % at 7.5 µM; 300,000 tested, 1.1% active; in the data active = inhibition above about 75%; tested in HMLE shEcad cells
Beta cell apopt – inhibitors of cytokine-induced beta cell apoptosis, primary screen, luminescence; INS-1E cytokine-induced death, ATP luminescence, 48 h; percent of positive-control rescue, neutral wells zero; AID 435005, 2010; protection from apoptosis, % (no concentration beside the values); 300,000 tested, 0.8% active;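 active = Every replicate reaches about 75%, or at least half do and their mean reaches it too, limit read from the data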;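 note: 0% = cytokine-treated negative control wells and 100% = positive control rescue; higher means more ATP so stronger rescue from cytokine killing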
UPR XBP1 act – activators of adaptive XBP1 UPR arm, primary screen, cell-based, CHO-XBP1 luciferase reporter, luminescence, uHTS. IRE1-XBP1 UPR activation; percent of tunicamycin response, DMSO as zero. activation, % at 20 µM. 330,000 tested, 0.33% active;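 active = versus positive control, 20 µM dose yields 30% or more activation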;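 note: 100% = tunicamycin at 10 µg/mL and 0% = DMSO only wells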
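Material – CHO cell line with stable XBP1 luciferase reporter · Buffer or medium – F12 plus 10% FBS · Compound – single point, 20 µM final compound, 1% DMSO · Schedule – 16-18 h cell attachment at 37 °C, then 6 h compound exposure · Signal – Steady-Glo luminescence read · Benchmarks – high control tunicamycin 10 µg/mL final, low control DMSO vehicle only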
SKKanGAS inh – S. pyogenes SKKanGAS growth inhibitors in kanamycin, primary screen, streptokinase expression inhibitor project, SKKanGAS strain, BacTiter-Glo luminescence | AID 1662, 2009 | 300,000 tested, 1.3% active | 6 h | inhibition, % at 7.5 µM;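 active = mean replicate score, as percent of positive control median, at least 50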;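 note: strain carries kanamycin resistance gene driven by streptokinase promoter and grows in 40 µg/ml kanamycin; loss of luminescence reflects streptokinase promoter inhibition or plain growth inhibition; 0% = median of DMSO wells and 100% = positive control at its reference dose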
Mdm2 MdmX PPI – inhibitors of human Mdm2-MdmX association, primary screen, cell-based, luminescence, split luciferase, SaOS-2, uHTS; Protein Mdm4 (Homo sapiens) + E3 ubiquitin-protein ligase Mdm2 (Homo sapiens), …; SaOS-2 split-luciferase Mdm2/MdmX complementation; inhibition, % at 8 µM; 330,000 tested, 3% active;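 active = inhibition of at least 50% at 8 µM in the primary screen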
Target sequence (O15151 whole entry, looked up): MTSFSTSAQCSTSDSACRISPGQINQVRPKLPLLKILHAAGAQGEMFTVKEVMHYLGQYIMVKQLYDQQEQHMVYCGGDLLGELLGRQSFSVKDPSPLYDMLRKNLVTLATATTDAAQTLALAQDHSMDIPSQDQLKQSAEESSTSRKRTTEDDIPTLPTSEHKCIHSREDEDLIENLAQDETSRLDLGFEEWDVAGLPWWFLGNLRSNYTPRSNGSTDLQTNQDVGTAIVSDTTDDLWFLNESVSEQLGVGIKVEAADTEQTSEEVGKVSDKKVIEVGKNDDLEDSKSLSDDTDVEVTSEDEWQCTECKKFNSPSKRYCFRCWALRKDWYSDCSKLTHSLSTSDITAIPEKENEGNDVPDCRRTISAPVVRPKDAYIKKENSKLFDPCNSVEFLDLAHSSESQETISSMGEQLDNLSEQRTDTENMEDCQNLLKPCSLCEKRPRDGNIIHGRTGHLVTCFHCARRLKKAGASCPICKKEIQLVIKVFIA
Target sequence (Q00987 whole entry, looked up): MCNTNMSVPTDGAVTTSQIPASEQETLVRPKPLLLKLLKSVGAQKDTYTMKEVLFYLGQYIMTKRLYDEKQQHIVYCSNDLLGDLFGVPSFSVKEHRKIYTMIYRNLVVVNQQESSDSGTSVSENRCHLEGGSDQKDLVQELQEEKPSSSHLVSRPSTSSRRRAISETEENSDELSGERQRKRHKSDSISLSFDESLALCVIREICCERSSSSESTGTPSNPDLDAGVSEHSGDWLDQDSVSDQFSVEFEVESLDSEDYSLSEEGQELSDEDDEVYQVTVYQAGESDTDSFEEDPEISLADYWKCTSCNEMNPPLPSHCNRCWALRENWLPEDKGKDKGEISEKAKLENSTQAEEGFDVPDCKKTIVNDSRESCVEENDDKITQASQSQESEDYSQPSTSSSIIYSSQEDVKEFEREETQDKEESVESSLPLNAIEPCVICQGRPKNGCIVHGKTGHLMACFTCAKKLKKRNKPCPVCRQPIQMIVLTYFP
CHOP UPR activ – activators of apoptotic CHOP UPR arm, primary screen, cell-based, CHO-CHOP luciferase reporter, luminescence, uHTS. UPR activation; percent of tunicamycin response over DMSO baseline. 330,000 tested, 0.34% active. AID 449763, 2010. activation, % at 10 µM;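 active = at 10 µM dose, activation of 40% or more, normalized to positive control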;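 note: 100% = tunicamycin at 10 µg/mL and 0% = DMSO alone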
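Test system: CHO CHOP reporter cells. Input: 500 CHO-CHOP cells per well. Medium: F12 with 10% FBS. Technique: luciferase luminescence. Measure: percent activation relative to tunicamycin control. Dosing: 10 µM compound, 0.5% DMSO. Timing: 16-18 h cell attachment, then 6 h compound exposure, 37 °C.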
Mdm2-MdmX conf – Mdm2-MdmX complex disruptors, retested hits, confirmation, luminescence, single concentration; shares compounds with Mdm2 MdmX PPI; Mdm2-MdmX binding, luminescent assay; inhibition, % at 8 µM; 10,000 tested, 55% active; in the data active = inhibition above about 40%
Full FLuc ctr – full-length luciferase signal inhibition, confirmation, counter-screen for Mdm2/MdmX interaction inhibitor project, cell-based, single concentration, SaOS-2 | shares compounds with Mdm2 MdmX PPI | SaOS-2 full-length luciferase counterscreen, luminescence | inhibition, % at 8 µM | 6,200 tested, 77% active;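 active = mean inhibition at 8 µM reaching about 37%, which flags the compound as non-specific, limit read from the data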;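 note: p53-null SaOS-2 cells with luciferase driven by a doxycycline-inducible promoter; compound on cells about two nights before reading with doxycycline added after day one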
* = called active by the depositor; ? = inconclusive; nt = no result shown. Shown are actives, neighbours in structure and some others; about 4.8% of the full set was active somewhere.

SMILES	CSC inhib	Beta cell apopt	UPR XBP1 act	SKKanGAS inh	Mdm2 MdmX PPI	CHOP UPR activ	Mdm2-MdmX conf	Full FLuc ctr
CCN(CC)Cc1c(C(=O)N/N=C/c2ccc(C)o2)nnn1-c1nonc1N	4	-6	0	6	7	2	nt	nt
CN1C(=O)/C(=C\c2cc(N=Nc3ccccc3)ccc2O)SC1=S	0	13	-4	83*	91*	-3	54*	34
COC(=O)c1[nH]c2ccc(Br)cc2c1NC(=O)C(C)N1CCN(C2CCCCC2)CC1 (stereo unspecified)	-2	-13	3	-4	96*	4	34	5
O=C(COc1ccc(Br)cc1F)Nc1nnc(C2CC2)s1	-8	-2	3	nt	6	2	nt	nt
Cc1cc(C)nc(NC(N)=NCCc2c[nH]c3ccccc23)n1	-3	-3	1	?	72*	0	52*	54*
COc1ccc(N(C)C2=NS(=O)(=O)c3ccccc32)cc1	35	27	-2	-3	52*	0	69*	55*
COc1ccc(-c2cc(C(F)(F)F)n3nc(C(=O)N4CCN5CCCC5C4)cc3n2)cc1OC (stereo unspecified)	4	nt	-1	4	7	1	nt	nt
O=C(CCCCn1c(=O)c2ccccc2n(Cc2ccc(F)cc2Cl)c1=O)NCc1ccco1	13	-4	-3	-6	54*	1	25	nt
CC1Cc2ccccc2N1C(=O)c1ccc(F)c(S(=O)(=O)N2CCOCC2)c1 (stereo unspecified)	-4	0	-3	nt	12	-1	nt	nt
COc1ccc(C(=O)NC2CCCc3c2cnn3-c2cc(F)cc(F)c2)c(OC)c1OC (stereo unspecified)	26	3	-3	8	53*	2	47*	57*
CCn1c(SCC(=O)NCCCN2CCCC2=O)nnc1-c1cccc(C)c1	nt	nt	0	nt	16	0	nt	nt
CCCOc1nc2c(c(=O)n(C)c(=O)n2C)n1C	-2	-3	-1	1	0	-1	nt	nt
Cc1cc2c(cc1C)C(c1ccccc1Br)CC(=O)N2 (stereo unspecified)	7	-2	-1	24	17	-1	nt	nt
COc1ccc2[nH]c(=O)c(CN(Cc3cccs3)S(=O)(=O)c3c(C)ccc4nsnc34)cc2c1	47	nt	6	-9	64*	5	68*	73*
C/C(=N\Nc1ccc(Cl)c(C(=O)O)c1)c1ccccn1	-10	-4	-1	1	6	2	nt	nt
Cc1ccc(S(=O)(=O)N(CC(=O)NC2CC2)c2ccc(C)c(Cl)c2)cc1	-7	2	-6	-10	2	-1	nt	nt
N=c1c2c(ncn1Cc1ccco1)Oc1ccc3ccccc3c1C2c1ccccc1 (stereo unspecified)	102*	nt	0	23	86*	1	56*	49*
CN(Cc1ccc(C(C)(C)C)cc1)C(=O)c1ccc2c(c1)OCO2	nt	nt	-1	nt	25	-1	nt	nt
CCN1CCN(c2cc(C)c3cc(NC(=S)N4CCN(c5ccc(F)cc5)CC4)ccc3n2)CC1	?	8	0	-5	96*	5	45*	52*
O=C(CSc1nc(Nc2ccccc2)nc(N2CCOCC2)n1)Nc1ccccc1Cl	26	14	1	-3	75*	3	25	nt
Cc1ccc(-c2nn(-c3ccccc3)cc2CO)cc1	9	-5	4	-6	-64	7	nt	nt
COc1ccc(Nc2nc(N3CCCCC3)c3ccccc3n2)cc1	16	73	5	2	59*	7	30	nt
CC(=O)c1nc(N2C(=O)CC(Cc3cccc(C)c3)C2=O)sc1C (stereo unspecified)	1	-3	-4	-2	10	-1	nt	nt
O=C(NCc1cccnc1)C1CC(c2ccc(Cl)c(Cl)c2)=NO1 (stereo unspecified)	60	4	-5	-2	29	-1	nt	nt
COc1cc2ncc(S(=O)(=O)c3ccccc3)c(N3CCCC(C)C3)c2cc1OC (stereo unspecified)	9	11	-1	44	51*	4	18	nt
SMILES	CSC inhib	Beta cell apopt	UPR XBP1 act	SKKanGAS inh	Mdm2 MdmX PPI	CHOP UPR activ	Mdm2-MdmX conf	Full FLuc ctr
O=C(NC(NC1CCS(=O)(=O)C1)C(=O)c1cccs1)c1ccccc1 (stereo unspecified)	-10	2	0	-5	-3	1	nt	nt
COc1ccc(CC(=O)N(C)CC(=O)Nc2ccc(F)cc2)cc1S(=O)(=O)N1CCOCC1	nt	0	-5	nt	31	-1	nt	nt
C=CCn1c(O)c(C2=c3ccccc3=NC2=O)s/c1=N/c1nccs1	-6	3	0	-38	79*	1	23	nt
NCC(c1ccc(Cl)cc1Cl)c1c[nH]c2ccccc12 (stereo unspecified)	95*	38	4	0	65*	2	33	nt
CCN(CC)C(=O)Cn1cc(S(=O)(=O)CC(=O)Nc2ccc(C(N)=O)cc2)c2ccccc21	-3	2	-2	-2	1	-3	nt	nt
COc1ccc(Sc2ccc(-c3nc4cnccn4c3NC3CCCCC3)cc2OC)cc1	104*	4	4	nt	85*	10	-4	nt
COc1ccccc1Nc1nc(-c2cccc([N+](=O)[O-])c2)cs1	74	25	0	-20	-11	5	nt	nt
C=CCc1cc(OC)ccc1OCCN1CC(C)OC(C)C1 (stereo unspecified)	nt	nt	-2	7	35	0	nt	nt
COc1cc(/C=C(\C#N)c2[nH]nc(N)c2C#N)cc(OC)c1O	17	12	26	10	65*	11	36	nt
CCOc1ccc(NS(=O)(=O)c2cc(NC(=O)c3cccc(C)c3)ccc2Cl)cc1	51	2	-3	20	51*	1	46*	79*
CCOC(=O)NC(=O)CSc1ccc(S(=O)(=O)N(C)C2CCCCC2)cn1	nt	-1	-1	nt	14	0	nt	nt
Cc1ccc2nc(NC(=O)CSc3nc(=O)n(CCN(C)C)c4c3CCCC4)sc2c1	-2	-4	1	3	65*	2	49*	71*
